In ChEMBL document CHEMBL3608210, “LC-MS- and (1)H NMR Spectroscopy-Guided Identification of Antifungal Diterpenoids from Sagittaria latifolia” (J Nat Prod, 2015):
In brackets after ≈: the same amount, converted by molar mass. Activity calls are given as the source filed them. No cut-off for these calls is given here.

Tests used:
[1] = test system: Cryptococcus bacillisporus; test: Antifungal activity against Cryptococcus gattii ATCC 32609 assessed as inhibition of microbial growth incubated for 72 hrs at 30 degC by modified CLSI protocol based method; format: functional, organism-based; conditions: ATCC 32609, 72 h
Outline: (§1)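 Strains were obtained from ATCC, and amphotericin B served as the positive control. IC50 was the concentration giving 50% growth inhibition of fungal cells. MIC was the lowest concentration allowing no detectable growth. The highest concentration tested was 20 μg/mL.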

Cryptococcus neoformans [2] = test: Antifungal activity against Cryptococcus neoformans ATCC 90113 assessed as inhibition of microbial growth incubated for 72 hrs at 30 degC by modified CLSI protocol based method; format: functional, organism-based; conditions: ATCC 90113, 72 h; outline: as §1
LLC-PK1 = test: Cytotoxicity against pig LLC-PK1 cells assessed as reduction in cell viability incubated for 48 hrs by neutral red based assay; conditions: Sus scrofa, LLC-PK1, 48 h
Outline: (§2)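 Vero (African green monkey kidney […]) and LLC-PK1 (pig kidney epithelial) cells were obtained from ATCC. Cytotoxicity was read by neutral red uptake, with doxorubicin as the positive control. IC50 was taken as the concentration giving 50% growth inhibition of the mammalian cells.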

Vero = test: Cytotoxicity against african green monkey Vero cells assessed as reduction in cell viability incubated for 48 hrs by neutral red based assay; conditions: Chlorocebus sabaeus; outline: as §2
Cryptococcus neoformans [3] = test: Antifungal activity against Cryptococcus neoformans ATCC 90113 assessed as inhibition of microbial growth at 20 ug/ml incubated for 72 hrs at 30 degC by modified CLSI protocol based method; format: functional, organism-based; outline: as §1

Compound | IC50 [1] | MIC [1] | MIC (Cryptococcus neoformans [2]) | IC50 (LLC-PK1) | IC50 (Vero) | IC50 (Cryptococcus neoformans [2]) | growth inhibition (GI) (Cryptococcus neoformans [3])
C[C@@H]1[C@H](O)[C@@H](C)/C=C/C=C/C=C/C=C/C=C/C=C/C=C/[C@H](O[C@@H]2O[C@H](C)[C@@H](O)[C@H](N)[C@@H]2O)C[C@@H]2O[C@](O)(C[C@@H](O)C[C@@H](O)[C@H](O)CC[C@@H](O)C[C@@H](O)CC(=O)O[C@H]1C)C[C@H](O)[C@H]2C(=O)O [AMPHOTERICIN B] | 0.1 µg/mL | 0.3 µg/mL | 0.7 µg/mL | – | – | – | –
C=C[C@@]1(C)CC[C@H]2C(=CC[C@H]3[C@@](C)(CO[C@@H]4O[C@@H](CO)[C@H](O)[C@H]4O)CCC[C@]23C)C1 | 1.8 µg/mL | 20 µg/mL | > 20 µg/mL | 21.5 µg/mL (≈ 51.1 µM) | 30 µg/mL (≈ 71.3 µM) | 3.7 µg/mL | –
C=C[C@@]1(C)CC[C@H]2C(=CC[C@H]3[C@@](C)(CO[C@@H]4O[C@@H](COC(C)=O)[C@H](O)[C@H]4O)CCC[C@]23C)C1 | – | – | – | – | – | – | inactive
C=C[C@@]1(C)CC[C@H]2C(=CC[C@H]3[C@@](C)(CO)CCC[C@]23C)C1 | 6.8 µg/mL | 20 µg/mL | > 20 µg/mL | 42.5 µg/mL (≈ 147 µM) | 37.5 µg/mL (≈ 130 µM) | 9.2 µg/mL | –
COc1cccc2c1C(=O)c1c(O)c3c(c(O)c1C2=O)C[C@@](O)(C(=O)CO)C[C@@H]3O[C@H]1C[C@H](N)[C@H](O)[C@H](C)O1 [DOXORUBICIN] | – | – | – | 0.4 µg/mL (≈ 0.736 µM) | 5.4 µg/mL (≈ 9.94 µM) | – | –
